19 molecules from ChEMBL document CHEMBL1150430, “Flavonoids for controlling starch digestion: structural requirements for inhibiting human alpha-amylase” (J Med Chem, 2008) can be followed below.

Assay [1] has as its target T1, Alpha-amylase 1A (Homo sapiens) (UniProt P0DUB6).
T1 sequence (whole entry): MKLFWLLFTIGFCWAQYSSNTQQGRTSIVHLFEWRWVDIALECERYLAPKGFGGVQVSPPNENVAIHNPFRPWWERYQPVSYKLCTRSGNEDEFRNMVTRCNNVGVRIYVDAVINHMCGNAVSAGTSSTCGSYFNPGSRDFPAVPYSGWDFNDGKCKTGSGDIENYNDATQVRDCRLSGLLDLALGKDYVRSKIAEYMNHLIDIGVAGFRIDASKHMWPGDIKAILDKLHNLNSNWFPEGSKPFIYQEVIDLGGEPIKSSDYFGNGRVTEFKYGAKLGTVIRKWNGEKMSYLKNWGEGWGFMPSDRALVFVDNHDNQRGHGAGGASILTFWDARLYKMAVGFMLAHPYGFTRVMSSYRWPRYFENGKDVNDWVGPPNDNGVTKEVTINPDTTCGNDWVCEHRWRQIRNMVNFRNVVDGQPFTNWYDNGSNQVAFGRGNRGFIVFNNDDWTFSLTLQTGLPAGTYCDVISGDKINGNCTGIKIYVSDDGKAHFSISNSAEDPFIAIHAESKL
The assay is described as follows: (§1) Inhibition of human salivary alpha-amylase. As to conditions: concentration not given here. The method, boiled down: (§2)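 Human salivary α-amylase (type IX-A), diluted in water on the day of use, preincubated 30 min with test compound in 50 mM NaH2PO4/50 mM NaCl/0.5 mM CaCl2/0.1% BSA, pH 6.0 (DMSO stocks). Reducing sugar by Nelson-Somogyi, A540; IC50 and maximum % inhibition.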

The next assay concerns the target T2, Alpha-amylase 1A (Homo sapiens, UniProt P0DUB6).
T2 sequence (P0DUB6 whole entry): T1 sequence (whole entry)
The description is as §1. The method, boiled down:
as §2

The molecule `O=c1c(O)c(-c2cc(O)c(O)c(O)c2)oc2cc(O)cc(O)c12` [MYRICETIN] displayed an inhibition in assay [1] of 79%. The molecule also gave an IC50 against Alpha-amylase 1A of 30.2 µM.
`Oc1cc(O)c2c(c1)O[C@H](c1ccc(O)c(O)c1)[C@@H](O)C2` came in with an inhibition in assay [1] of 13.1%.
As for `O=c1c(O)c(-c2ccc(O)cc2)oc2cc(O)cc(O)c12`, in assay [1], the inhibition turned out to be 34.5%.
The molecule `COc1ccc(-c2cc(=O)c3c(O)cc(O)cc3o2)cc1O` had an inhibition in assay [1] of 19.2%.
`O=c1c(O)c(-c2ccc(O)c(O)c2)oc2cc(O)c(O)c(O)c12` [QUERCETAGETIN] showed an inhibition in assay [1] of 97.6%. The molecule also registered an IC50 against Alpha-amylase 1A of 10.2 µM.
In turn, `O=c1c(-c2ccc(O)cc2)coc2cc(O)cc(O)c12` registered an inhibition in assay [1] of 25.1%.
Same read-out and setting: next, `COc1ccc(-c2cc(=O)c3c(O)cc(O)cc3o2)cc1`: 14.1%; `COc1ccc([C@@H]2CC(=O)c3c(O)cc(O)cc3O2)cc1O`: 39.8%.
Same read-out and setting: the value for `Oc1cc(O)c2c(c1)O[C@H](c1ccc(O)c(O)c1)[C@H](O)C2` was 10.3%.
In turn, `O=c1cc(-c2ccc(O)c(O)c2)oc2cc(O)cc(O)c12` [LUTEOLIN] registered an inhibition in assay [1] of 88.8%. Moreover, at Alpha-amylase 1A, the IC50 is 18.4 µM.
For `O=c1c(O)c(-c2ccc(O)c(O)c2)oc2cc(O)ccc12` [FISETIN], the inhibition in assay [1] is 85.6%. At Alpha-amylase 1A, this molecule had an IC50 of 19.6 µM.
In turn, `O=C1C[C@@H](c2ccc(O)cc2)Oc2cc(O)cc(O)c21` yielded an inhibition in assay [1] of 26.8%.
The same measure, in the same setting: the value for `COc1cc(-c2oc3cc(O)cc(O)c3c(=O)c2O)ccc1O` was 35.4%.
In assay [1], `O=c1cc(-c2ccc(O)cc2)oc2cc(O)c(O)c(O)c12` [SCUTELLAREIN] displayed an inhibition of 98.4%. For the same molecule, at Alpha-amylase 1A, the IC50 is 9.64 µM.
Molecule `COc1cc(O)c2c(=O)c(O)c(-c3ccc(O)c(O)c3)oc2c1` showed an inhibition in assay [1] of 8.1%.
As to `O=c1c(-c2ccc(O)cc2)coc2cc(O)ccc12`, the inhibition in assay [1] came out at 23.3%.
`O=c1c(O)c(-c2ccc(O)c(O)c2)oc2cc(O)cc(O)c12` [QUERCETIN]: the inhibition in assay [1] came to 82.1%. Besides, the IC50 against Alpha-amylase 1A was found to be 21.4 µM.
In assay [1], `C[C@H]1O[C@H](O[C@H]2[C@H](O)[C@@H](O)[C@@H](O[C@H]3[C@H](O)[C@@H](O)[C@H](O)O[C@@H]3CO)O[C@@H]2CO)[C@H](O)[C@@H](O)[C@@H]1N[C@H]1C=C(CO)[C@@H](O)[C@H](O)[C@H]1O` displayed an inhibition of 99.2%.
In assay [1], `COc1cc(O)c2c(=O)cc(-c3ccc(O)cc3)oc2c1` gave an inhibition of 17.5%.

A word on the inhibition: it is the change of the read-out against control, counted positive when it falls. The IC50 is the concentration at which inhibition is half-maximal. Low readings indicate greater potency, high ones weaker potency.
